Compound activity: PubChem BioAssay, Sanford-Burnham Center for Chemical Genomics
UPR XBP1 act: adaptive UPR (XBP1) activation; CHO-XBP1 luciferase reporter, IRE1-XBP1 UPR activation, luminescence; percent of tunicamycin response, DMSO as zero; activation, % at 20 µM; AID 463104; actives 0.33% (n = 330,000);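 active means versus positive control, 20 µM dose yields 30% or more activation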;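 further: 100% = tunicamycin at 10 µg/mL and 0% = DMSO only wells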
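Material: CHO cell line with stable XBP1 luciferase reporter; buffer or medium: F12 medium containing 10% fetal bovine serum; compound: single point, 20 µM final compound, 1% DMSO; incubation: 6 h treatment, 37 °C; measured by: glow luminescence from Steady-Glo reagent; evaluation: activation, % of tunicamycin; control set: tunicamycin high, DMSO low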
Jurkat NFkB inh: lowers PMA/ionomycin-induced NF-kB signal in Jurkat cells; PMA/ionomycin-induced NF-kB luciferase reporter, luminescence; inhibition, % at 4 µM; actives 0.53% (n = 330,000); AID 435003; in the data active means inhibition above about 50%
UPR CHOP act: activators of apoptotic arm of unfolded protein response (CHOP) | CHO-CHOP luciferase reporter, UPR activation, luminescence; percent of tunicamycin response over DMSO baseline | activation, % at 10 µM | actives 0.34% (n = 330,000);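 active means at 10 µM dose, activation of 40% or more, normalized to positive control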;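 further: 100% = tunicamycin at 10 µg/mL and 0% = DMSO alone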
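assay system = CHO CHOP reporter cells | amount = 500 CHO-CHOP cells per well | buffer or medium = F12 with 10% FBS | incubation = 16-18 h cell attachment, then 6 h compound exposure, 37 °C | detection = luminescence read with Steady-Glo | read-out = percent activation relative to tunicamycin control | controls = tunicamycin high control, DMSO low control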
CRFR2-BP antag: blocks CRF-induced signaling of the CRF-BP/CRF-R2 complex. HEK293 CRF-R2/CRF-BP, CRF-induced calcium fluorescence. inhibition, % at 11.8 µM. actives 0.59% (n = 350,000). AID 588475;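 active means inhibition of the ligand-induced calcium signal above about 50% at the single tested concentration, limit read from the data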
697 NFkB inh: lowers PMA/ionomycin-induced NF-kB signal in 697 B cells | actives 0.33% (n = 330,000) | AID 435022 | inhibition, % at 4 µM | 697 B-cell NF-kB luciferase reporter, 16 h; in the data active means inhibition above about 35%
Jurkat NFkB conf: lowers PMA/ionomycin-induced NF-kB signal in Jurkat cells | shares compounds with Jurkat NFkB inh | Jurkat NF-kB luciferase, 16 h | inhibition, % at 4 µM | actives 27% (n = 2,700) | AID 435020;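 active means inhibition reaching about 45% at 4 µM in either replicate, limit read from the data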;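 further: plate controls were PMA/ionomycin stimulated DMSO wells for no effect and unstimulated DMSO wells for full effect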
Active calls of the source: *. Hits are enriched below; roughly 1.8% of the tested compounds scored in any of these assays.

COc1ccc(-c2cc(=Nc3ccccc3)c3cc(C)ccc3o2)cc1 was read as UPR XBP1 act -1, Jurkat NFkB inh -155, UPR CHOP act 3, CRFR2-BP antag 0, 697 NFkB inh -188 and Jurkat NFkB conf -140.
`COc1cc2c(c(OC)c1OC)-c1ccc(SC)c(=O)cc1C(NC(C)=O)CC2` (centres undefined) gave CRFR2-BP antag 0.
Cc1cccn2c(=O)c3cc(C(=O)N4CCC5(CC4)OCCO5)n(C)c3nc12 was read as UPR XBP1 act 10, Jurkat NFkB inh 53*, UPR CHOP act 2, CRFR2-BP antag -6, 697 NFkB inh -26 and Jurkat NFkB conf 30.
`CC[n+]1c(/C=C/C=C/c2ccc(N(C)C)cc2)sc2ccccc21` gave UPR XBP1 act 22, Jurkat NFkB inh 70*, UPR CHOP act 38, CRFR2-BP antag 18, 697 NFkB inh -35 and Jurkat NFkB conf 20.
`Cc1nn(Cc2ccc(Cl)cc2Cl)c(Cl)c1C(=O)O` gave UPR XBP1 act -2, Jurkat NFkB inh 4, UPR CHOP act -2, CRFR2-BP antag 21 and 697 NFkB inh 3.
C/C=C(\C)C(=O)N[C@@H](c1ccccc1)[C@@H](O)C(=O)O[C@H]1C[C@@]2(O)[C@@H](OC(=O)c3ccccc3)C3[C@](C)(C(=O)[C@H](OC(C)=O)C(=C1C)C2(C)C)[C@@H](O)C[C@H]1OC[C@@]31OC(C)=O (some centres undefined) was read as UPR XBP1 act 2, Jurkat NFkB inh 66*, UPR CHOP act 0, CRFR2-BP antag 8, 697 NFkB inh -14 and Jurkat NFkB conf 71*.
For CCOc1cccc(CNCCc2c(C)[nH]c3ccc(OC(F)(F)F)cc23)c1O the results were UPR XBP1 act 11, Jurkat NFkB inh 66*, UPR CHOP act 25, CRFR2-BP antag -33, 697 NFkB inh -25 and Jurkat NFkB conf 25.
COc1cc2c(cc1OC)C1C(=O)c3ccc4c(c3OC1CO2)CC(C(C)C)O4 (centres undefined) was read as CRFR2-BP antag -17.
Screening COc1cc2c(cc1C=O)OCO2 returned UPR XBP1 act 1, Jurkat NFkB inh 4, UPR CHOP act 0, CRFR2-BP antag -1 and 697 NFkB inh -1.
`O=C1COc2ccc(C(=O)COC(=O)Cc3ccccc3)cc2N1` gave UPR XBP1 act -4, Jurkat NFkB inh 17, UPR CHOP act -1, CRFR2-BP antag 9 and 697 NFkB inh 26.
For Cc1ccc(/C=C2\C(=O)NC(=S)N(c3ccc(F)cc3)C2=O)o1 the results were UPR XBP1 act -3, Jurkat NFkB inh -6, UPR CHOP act 0, CRFR2-BP antag -2 and 697 NFkB inh -2.
CC(=O)OC(C)(C)/C=C/C(=O)C(C)(O)C1[C@H](O)C[C@@]2(C)C3CC=C4C(CC[C@@H](O)C4(C)C)[C@]3(CO)C(=O)C[C@]12C (some centres undefined) was read as UPR XBP1 act -2, Jurkat NFkB inh 81*, UPR CHOP act 14, CRFR2-BP antag -4, 697 NFkB inh -11 and Jurkat NFkB conf 25.
`Cc1cc(C)c2c(ccc3cccc[n+]32)c1` gave UPR XBP1 act -5, Jurkat NFkB inh 57*, UPR CHOP act -1, CRFR2-BP antag 4, 697 NFkB inh -10 and Jurkat NFkB conf 39.
COC(=O)C1=C(c2ccc(Cl)c(C(F)(F)F)c2)C[C@@H]2CC[C@H]1N2C(=O)NCCCOC(C)C was read as UPR XBP1 act 0, Jurkat NFkB inh -4, UPR CHOP act 3, CRFR2-BP antag 5 and 697 NFkB inh -4.
Screening Cc1ccc(/C=C2\C(=O)NC(=S)N(c3ccccc3F)C2=O)s1 returned CRFR2-BP antag -65.
`CC(=O)O[C@@]12CO[C@@H]1C[C@H](O)[C@@]1(C)C(=O)[C@H](O)C3=C(C)[C@@H](O)C[C@@](O)([C@@H](OC(=O)c4ccccc4)C12)C3(C)C` (some centres undefined) gave UPR XBP1 act -3, Jurkat NFkB inh 31, UPR CHOP act 1, CRFR2-BP antag 5 and 697 NFkB inh 11.
`C/C=C(\C)C(=O)N[C@@H](c1ccccc1)[C@@H](O)C(=O)O[C@H]1C[C@@]2(O)[C@@H](OC(=O)c3ccccc3)C3[C@](C)(C(=O)[C@H](O)C(=C1C)C2(C)C)[C@@H](O)C[C@H]1OC[C@@]31OC(C)=O` (some centres undefined) gave UPR XBP1 act 2, Jurkat NFkB inh 70*, UPR CHOP act 0, CRFR2-BP antag 11, 697 NFkB inh 6 and Jurkat NFkB conf 64*.
For COc1cccc(OC)c1C1=NCC(=O)Nc2c1oc1ccc(Br)cc21 the results were UPR XBP1 act 18, Jurkat NFkB inh 56*, UPR CHOP act 0, CRFR2-BP antag -26, 697 NFkB inh -45 and Jurkat NFkB conf 61*.
`COc1cc2c(cc1OC)-c1c3c(cc4c1[C@@H](C2)N(C)CC4)OCO3` gave UPR XBP1 act -2, Jurkat NFkB inh 60*, UPR CHOP act -2, CRFR2-BP antag -2, 697 NFkB inh -139 and Jurkat NFkB conf 31.
For COC(=O)C(Cc1ccc(N(CCCl)CCCl)cc1)N=Cc1ccccc1O (centres undefined) the results were UPR XBP1 act -9, Jurkat NFkB inh 51*, UPR CHOP act -4, CRFR2-BP antag 67*, 697 NFkB inh -107 and Jurkat NFkB conf 46.
COC(=O)C1=C(c2ccc3ccccc3c2)C[C@@H]2CC[C@H]1N2C(=O)NCc1ccc(C(F)(F)F)cc1 was read as UPR XBP1 act -1, Jurkat NFkB inh 7, UPR CHOP act 1, CRFR2-BP antag -6 and 697 NFkB inh -6.
C[C@H](NC(=O)CCC(=O)N1C[C@H]2C[C@H](C1)c1cccc(=O)n1C2)c1ccccc1 was read as UPR XBP1 act -1, Jurkat NFkB inh 1, UPR CHOP act 0, CRFR2-BP antag -1 and 697 NFkB inh 14.
COc1ccc(-n2cnc3cc(C(=O)N4CCC5(CC4)OCCO5)ccc32)cc1 was read as UPR XBP1 act -1, Jurkat NFkB inh 50*, UPR CHOP act 0, CRFR2-BP antag -9, 697 NFkB inh -11 and Jurkat NFkB conf 8.
CC1C(=O)OC2CCN3CC4OC4(COC(=O)C(C)(O)C1(C)O)C23 (centres undefined) was read as CRFR2-BP antag 7.
CCOC(=O)c1c(-n2c(C)cc(/C=C3/C(=O)NC(=O)N(CC)C3=O)c2C)sc2c1CCCC2 was read as UPR XBP1 act -1, Jurkat NFkB inh -3, UPR CHOP act 1, CRFR2-BP antag -43 and 697 NFkB inh 17.
